The values that follow come from ChEMBL document CHEMBL1142556, “cis-parthenolid-9-one from Anvillea garcinii” (2000).

In brackets after ≈: the same amount, converted by molar mass.

A short description of assay [1]: Cytotoxicity against human breast cancer cells. The format is functional, Cancer cell lines. Particulars: for EC50: Homo sapiens, Cancer cell lines, read-out: ED50 (the source's name). Summed up: (§1)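 Tested in vitro by the National Cancer Institute screen. Values are averages over each cell-line subpanel. Potency is reported two ways: C50, the half-maximal effective dose in μmol/L, and ED50, the dose that inhibits net cell growth to 50% of control growth in μg/mL.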

Assay [2] is described as follows: Cytotoxicity against human melanoma cells. The format is functional, Melanoma cell. Particulars: for EC50: Homo sapiens, Melanoma cell, read-out: ED50 (the source's name). In outline:
as §1

The nature of assay [3]: Cytotoxicity against human central nervous system cancer cells. The format is functional, Cancer cell lines. The following applies: for EC50: Homo sapiens, Cancer cell lines, read-out: ED50 (the source's name). In outline:
as §1

Assay [4] is described as follows: Cytotoxicity against human leukemia cells. The format is functional, Leukemia cell. The following applies: for EC50: Homo sapiens, Leukemia cell, read-out: ED50 (the source's name). In outline: as §1
Assay [5] can be described thus: Cytotoxicity against human renal cancer cells. The following applies: for EC50: Homo sapiens, Cancer cell lines, read-out: ED50 (the source's name). The format is functional, Cancer cell lines. Summed up:
as §1

Assay [6] is described as follows: Cytotoxicity against human ovarian cancer cells. Particulars: for EC50: Homo sapiens, Cancer cell lines, read-out: ED50 (the source's name). The format is functional, Cancer cell lines. Summed up:
as §1

The nature of assay [7]: Cytotoxicity against human prostate cancer cells. The format is functional, Cancer cell lines. Particulars: for EC50: Homo sapiens, Cancer cell lines, read-out: ED50 (the source's name). In outline:
as §1

Assay [8] in a line: Cytotoxicity against human lung cancer cells. The format is functional, Cancer cell lines. The following applies: for EC50: Homo sapiens, Cancer cell lines, read-out: ED50 (the source's name). Summed up:
as §1

The nature of assay [9]: Cytotoxicity against human colon cancer cells. The format is functional, Cancer cell lines. The following applies: for EC50: Homo sapiens, Cancer cell lines, read-out: ED50 (the source's name). In outline: as §1

For `C=C1C(=O)O[C@H]2[C@H]1CC(=O)/C(C)=C/CC[C@@]1(C)O[C@@H]21`, the C50 in [1] came out at 0.6 µmol/L; in assay [2] it was 0.57 µmol/L; in assay [3], 2.9 µmol/L; in assay [4], 0.08 µmol/L; in assay [5] it was 0.41 µmol/L; in assay [6], 1.4 µmol/L. Moreover, the C50 in [7] is 2.2 µmol/L; in assay [8], 1.8 µmol/L; in assay [9] it was 0.32 µmol/L. For the same compound, the EC50 in assay [1] was 0.16 µg/mL (≈ 0.61 µM); in assay [2], 0.15 µg/mL (≈ 0.572 µM); in assay [3], 0.76 µg/mL (≈ 2.9 µM); in assay [4] it was 0.02 µg/mL (≈ 0.0762 µM); in assay [5], 0.11 µg/mL (≈ 0.419 µM); in [6], 0.37 µg/mL (≈ 1.41 µM). Also, the EC50 in assay [7] turned out to be 0.57 µg/mL (≈ 2.17 µM); in assay [8] it was 0.47 µg/mL (≈ 1.79 µM); in assay [9], 0.08 µg/mL (≈ 0.305 µM).

As to `C=C1C(=O)O[C@H]2[C@H]1CC(=O)/C(C)=C\CC[C@@]1(C)O[C@@H]21`, the C50 amounted to 9.81 µmol/L in [1]; 10.6 µmol/L in [2]; 17.1 µmol/L in assay [3]; 1.94 µmol/L in [4]; 8.05 µmol/L in [5]; 11.9 µmol/L in assay [6]. For the same compound, the C50 in [7] stood at 14.4 µmol/L; in assay [8], 13.4 µmol/L; in assay [9] it was 7.3 µmol/L. The EC50 came to 2.57 µg/mL (≈ 9.8 µM) in assay [1]; 2.77 µg/mL (≈ 10.6 µM) in assay [2]; 4.47 µg/mL (≈ 17 µM) in assay [3]; 0.51 µg/mL (≈ 1.94 µM) in assay [4]; 2.11 µg/mL (≈ 8.04 µM) in assay [5]; 3.13 µg/mL (≈ 11.9 µM) in assay [6]. Further, the EC50 in assay [7] came to 3.77 µg/mL (≈ 14.4 µM); in assay [8], 3.51 µg/mL (≈ 13.4 µM); in assay [9], 1.91 µg/mL (≈ 7.28 µM).
